Experimental data as given in ChEMBL document CHEMBL1152315, “Benzophenone derivatives from the fruits of Garcinia multiflora and their anti-inflammatory activity” (J Nat Prod, 2009).

Experiments:
[1] = Antiinflammatory activity in human neutrophils assessed as inhibition of fMet-Leu-Phe/Cytochalasin B-induced superoxide anion generation treated 5 mins before fMet-Leu-Phe/Cytochalasin B challenge by spectrophotometry; format: functional, cell-based; conditions: Neutrophil
Procedure, shortened: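 Donor neutrophils (6 × 10^5/mL, Ca2+-free HBSS pH 7.4) were given 0.5 mg/mL ferricytochrome c and 1 mM Ca2+, held at 37 °C for 2 min, then exposed to compound (10-0.01 µg/mL) or DMSO for 5 min. Cytochalasin B (1 µg/mL) was added for 3 min, then fMLP (100 nM) for 10 min. SOD-inhibitable cytochrome c reduction was read at 550 nm (ε 21.1/mM/10 mm).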

[2] = Antiinflammatory activity in human neutrophils assessed as inhibition of fMet-Leu-Phe/Cytochalasin B-induced elastase release treated 5 mins before fMet-Leu-Phe/Cytochalasin B challenge; format: functional, cell-based; conditions: Neutrophil
Procedure, shortened: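 Neutrophils from venous blood of healthy adult donors (20-28 y), isolated by dextran sedimentation, Ficoll Hypaque and hypotonic erythrocyte lysis; 6 × 10^5/mL with MeO-Suc-Ala-Ala-Pro-Val-p-nitroanilide substrate (100 µM), 37 °C for 2 min, then compound for 5 min. Stimulated with fMLP (100 nM)/CB (0.5 µg/mL). Absorbance at 405 nm monitored continuously; expressed as percent of drug-free activated control.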

Row | SMILES | IC50 [1] | IC50 [2]
1 | CC(C)=CC[C@H]1C[C@@]23C[C@@H](CC=C(C)C)C(C)(C)[C@@](CC=C(C)C)(C(=O)C(C(=O)c4ccccc4)=C2OC1(C)C)C3=O | 0.88 µM | 1.16 µM
2 | C=C(C)[C@@H](CC=C(C)C)C[C@@]12C[C@@H](CC=C(C)C)C(C)(C)[C@]3(C=CC(C)(C)OC3=C(C(=O)c3cccc(O)c3)C1=O)C2=O [13-HYDROXYGARCIMULTIFLORONE B] | 0.4 µM | 0.86 µM
3 | CC[C@H](CC[C@@H](C)[C@H]1CC[C@H]2[C@@H]3CC=C4CC(=O)CC[C@]4(C)[C@H]3CC[C@]12C)C(C)C [BETA-SITOSTENONE] | > 30 µM | > 30 µM
4 | CC(C)=CCC/C(C)=C/CC/C(C)=C/CC[C@]1(C)CCc2cc(O)cc(C)c2O1 [DELTA-TOCOTRIENOL] | 14.8 µM | 15.1 µM
5 | c1ccc2c(c1)[I+]c1ccccc1-2 [DIPHENYLENEIODONIUM] | 1.7 µM | 
6 | COc1cc2ccc(=O)oc2c(OC)c1OC [FRAXIDIN METHYL ETHER] | > 30 µM | > 30 µM
7 | CC(C)=CCC1=C2OC(C)(C)[C@@H](CC=C(C)C)C[C@@]23C[C@@H](CC=C(C)C)C(C)(C)[C@@](C(=O)c2ccccc2)(C1=O)C3=O [GARCIMULTIFLORONE A] | 5.58 µM | 4.65 µM
8 | O=S(=O)(F)Cc1ccccc1 [PHENYLMETHYLSULFONYLFLUORIDE] |  | 204 µM

The next lines start with the values.

Row | IC50 [1] | IC50 [2] | SMILES
9 | 0.11 µM | 0.14 µM | C=C(C)[C@@H](CC=C(C)C)C[C@@]12C[C@@H](CC=C(C)C)C(C)(C)[C@]3(C=CC(C)(C)OC3=C(C(=O)c3ccccc3)C1=O)C2=O [GARCIMULTIFLORONE B]
10 | 7.21 µM | 12.1 µM | C=C(C)[C@@H](CC=C(C)C)C[C@@]12C[C@H]3C[C@@H](C(C)(C)O)[C@](C(=O)c4ccccc4)(C1=O)C(=O)[C@@](CC(O)C(C)(C)O)(C2=O)C3(C)C (some centres not stated) [GARCIMULTIFLORONE C]
11 | > 30 µM | > 30 µM | COc1cc2ccc(=O)oc2cc1OC [SCOPARONE]
12 | > 30 µM | > 30 µM | CC(C)=CCC/C(C)=C/CC/C(C)=C/CC/C=C(\C)CC/C=C(\C)CCC=C(C)C [SQUALENE]
